According to ChEMBL document CHEMBL1153591, “Exploring bis-(indolyl)methane moiety as an alternative and innovative CAP group in the design of histone deacetylase (HDAC) inhibitors” (Bioorg Med Chem Lett, 2009):
pIC50: −log10 of the molar value.

Key:
HCT-116 = test: Cytotoxicity against human HCT116 cells after 24 hrs by sulforhodamine B assay; assay type: functional, cell-based; conditions: HCT-116, 24 h
NCI-H460 = test: Cytotoxicity against human H460 cells after 24 hrs by sulforhodamine B assay; assay type: functional, cell-based; conditions: NCI-H460, 24 h
Histone deacetylase 9 = Histone deacetylase 9 (Homo sapiens, UniProt Q9UKV0); test: Inhibition of human HDAC9 by fluorimetry
In short: (§1)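 Each purified single HDAC isoform incubated with fluorogenic substrate, a p53 fragment (residues […], Arg-His-Lys-Lys(Ac)) carrying an ε-acetylated lysine; deacetylation releases fluorophore, read by fluorimeter. Compounds tested as 10 doses, 1:3 serial dilution starting from 50 µM solution. IC50 from dose-response inhibition curves; trichostatin A as reference compound.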

Histone deacetylase 11 = molecular target: T1, Histone deacetylase 11 (Homo sapiens, UniProt Q96DB2); test: Inhibition of human HDAC11 by fluorimetry; in short: as §1
T1 sequence (Q96DB2 whole entry): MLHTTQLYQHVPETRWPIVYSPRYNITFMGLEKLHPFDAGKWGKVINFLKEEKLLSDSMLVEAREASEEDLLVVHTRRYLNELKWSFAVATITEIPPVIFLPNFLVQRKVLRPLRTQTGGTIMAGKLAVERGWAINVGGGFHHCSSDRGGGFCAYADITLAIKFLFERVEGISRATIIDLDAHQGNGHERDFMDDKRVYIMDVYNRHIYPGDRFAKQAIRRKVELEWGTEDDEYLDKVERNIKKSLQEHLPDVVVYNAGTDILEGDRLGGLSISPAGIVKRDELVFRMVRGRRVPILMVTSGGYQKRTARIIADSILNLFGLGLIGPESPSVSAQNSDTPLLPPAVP

Histone deacetylase 1 = Histone deacetylase 1 (Homo sapiens, UniProt Q13547); test: Inhibition of human HDAC1 by fluorimetry; in short: as §1
[1] = molecular target: T2, Polyamine deacetylase HDAC10 (Homo sapiens, UniProt Q969S8); test: Inhibition of human HDAC10 by fluorimetry; in short: as §1
T2 sequence (Q969S8 whole entry): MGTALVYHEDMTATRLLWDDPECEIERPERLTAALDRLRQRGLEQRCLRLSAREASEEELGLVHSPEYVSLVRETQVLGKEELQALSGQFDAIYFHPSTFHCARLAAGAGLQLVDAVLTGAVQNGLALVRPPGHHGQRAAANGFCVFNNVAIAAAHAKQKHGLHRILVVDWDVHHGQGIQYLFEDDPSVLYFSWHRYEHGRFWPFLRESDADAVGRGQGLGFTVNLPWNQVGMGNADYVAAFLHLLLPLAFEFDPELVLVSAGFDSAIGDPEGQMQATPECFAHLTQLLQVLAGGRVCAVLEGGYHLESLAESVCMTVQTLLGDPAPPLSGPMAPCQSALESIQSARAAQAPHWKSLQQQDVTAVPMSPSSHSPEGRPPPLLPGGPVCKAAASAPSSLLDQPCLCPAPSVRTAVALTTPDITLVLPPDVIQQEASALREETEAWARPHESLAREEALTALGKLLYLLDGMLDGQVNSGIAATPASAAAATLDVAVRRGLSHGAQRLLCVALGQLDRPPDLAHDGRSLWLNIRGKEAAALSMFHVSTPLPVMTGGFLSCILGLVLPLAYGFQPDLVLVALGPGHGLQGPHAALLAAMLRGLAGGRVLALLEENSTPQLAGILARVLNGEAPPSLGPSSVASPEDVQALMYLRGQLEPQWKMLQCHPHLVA

Histone deacetylase 2 = Histone deacetylase 2 (Homo sapiens, UniProt Q92769); test: Inhibition of human HDAC2 by fluorimetry; in short: as §1
Histone deacetylase 3 = Histone deacetylase 3 (Homo sapiens, UniProt O15379); test: Inhibition of human HDAC3 by fluorimetry; in short: as §1
Histone deacetylase 7 = molecular target: T3, Histone deacetylase 7 (Homo sapiens, UniProt Q8WUI4); test: Inhibition of human HDAC7 by fluorimetry
T3 sequence (Q8WUI4 whole entry): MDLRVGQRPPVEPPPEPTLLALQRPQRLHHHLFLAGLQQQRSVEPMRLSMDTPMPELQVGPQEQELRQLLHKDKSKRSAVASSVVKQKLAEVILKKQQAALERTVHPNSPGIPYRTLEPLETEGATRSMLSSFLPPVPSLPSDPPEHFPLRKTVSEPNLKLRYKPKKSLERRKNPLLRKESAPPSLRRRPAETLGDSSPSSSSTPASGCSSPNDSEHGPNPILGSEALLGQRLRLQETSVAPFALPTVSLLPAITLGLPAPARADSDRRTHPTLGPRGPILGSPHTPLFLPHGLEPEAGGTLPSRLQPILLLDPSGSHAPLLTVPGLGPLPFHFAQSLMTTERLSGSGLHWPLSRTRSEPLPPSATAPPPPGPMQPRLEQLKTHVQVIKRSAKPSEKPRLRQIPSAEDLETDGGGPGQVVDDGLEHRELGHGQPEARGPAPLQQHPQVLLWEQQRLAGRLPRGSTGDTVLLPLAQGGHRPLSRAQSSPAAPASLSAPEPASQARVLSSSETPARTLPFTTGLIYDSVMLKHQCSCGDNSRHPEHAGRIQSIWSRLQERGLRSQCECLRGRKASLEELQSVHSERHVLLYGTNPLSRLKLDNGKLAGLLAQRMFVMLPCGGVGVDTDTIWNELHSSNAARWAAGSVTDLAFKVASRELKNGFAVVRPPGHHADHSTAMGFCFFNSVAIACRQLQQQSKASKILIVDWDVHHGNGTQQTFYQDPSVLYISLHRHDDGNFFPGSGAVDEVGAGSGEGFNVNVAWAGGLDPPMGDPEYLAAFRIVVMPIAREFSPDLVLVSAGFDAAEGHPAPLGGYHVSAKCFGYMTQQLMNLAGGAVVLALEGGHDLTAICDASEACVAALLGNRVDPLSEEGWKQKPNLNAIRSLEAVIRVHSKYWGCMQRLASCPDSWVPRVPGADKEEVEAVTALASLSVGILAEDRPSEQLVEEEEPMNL

Histone deacetylase 8 = molecular target: T4, Histone deacetylase 8 (Homo sapiens, UniProt Q9BY41); test: Inhibition of human HDAC8 by fluorimetry; in short: as §1
T4 sequence (Q9BY41 whole entry): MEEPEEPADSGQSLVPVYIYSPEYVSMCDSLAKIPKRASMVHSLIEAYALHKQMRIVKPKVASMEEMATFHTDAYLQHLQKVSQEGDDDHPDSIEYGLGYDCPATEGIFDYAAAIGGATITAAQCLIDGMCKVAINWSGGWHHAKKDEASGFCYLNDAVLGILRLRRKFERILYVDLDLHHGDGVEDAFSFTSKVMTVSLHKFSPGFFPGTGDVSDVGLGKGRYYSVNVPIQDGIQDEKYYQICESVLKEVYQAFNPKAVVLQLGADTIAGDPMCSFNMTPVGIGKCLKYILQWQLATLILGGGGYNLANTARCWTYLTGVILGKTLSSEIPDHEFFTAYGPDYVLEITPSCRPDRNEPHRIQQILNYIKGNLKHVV

Histone deacetylase 4 = Histone deacetylase 4 (Homo sapiens, UniProt P56524); test: Inhibition of human HDAC4 by fluorimetry; in short: as §1
Histone deacetylase 5 = Histone deacetylase 5 (Homo sapiens, UniProt Q9UQL6); test: Inhibition of human HDAC5 by fluorimetry; in short: as §1
[2] = molecular target: T5, Protein deacetylase HDAC6 (Homo sapiens, UniProt Q9UBN7); test: Inhibition of human HDAC6 by fluorimetry; in short: as §1
T5 sequence (Q9UBN7 whole entry): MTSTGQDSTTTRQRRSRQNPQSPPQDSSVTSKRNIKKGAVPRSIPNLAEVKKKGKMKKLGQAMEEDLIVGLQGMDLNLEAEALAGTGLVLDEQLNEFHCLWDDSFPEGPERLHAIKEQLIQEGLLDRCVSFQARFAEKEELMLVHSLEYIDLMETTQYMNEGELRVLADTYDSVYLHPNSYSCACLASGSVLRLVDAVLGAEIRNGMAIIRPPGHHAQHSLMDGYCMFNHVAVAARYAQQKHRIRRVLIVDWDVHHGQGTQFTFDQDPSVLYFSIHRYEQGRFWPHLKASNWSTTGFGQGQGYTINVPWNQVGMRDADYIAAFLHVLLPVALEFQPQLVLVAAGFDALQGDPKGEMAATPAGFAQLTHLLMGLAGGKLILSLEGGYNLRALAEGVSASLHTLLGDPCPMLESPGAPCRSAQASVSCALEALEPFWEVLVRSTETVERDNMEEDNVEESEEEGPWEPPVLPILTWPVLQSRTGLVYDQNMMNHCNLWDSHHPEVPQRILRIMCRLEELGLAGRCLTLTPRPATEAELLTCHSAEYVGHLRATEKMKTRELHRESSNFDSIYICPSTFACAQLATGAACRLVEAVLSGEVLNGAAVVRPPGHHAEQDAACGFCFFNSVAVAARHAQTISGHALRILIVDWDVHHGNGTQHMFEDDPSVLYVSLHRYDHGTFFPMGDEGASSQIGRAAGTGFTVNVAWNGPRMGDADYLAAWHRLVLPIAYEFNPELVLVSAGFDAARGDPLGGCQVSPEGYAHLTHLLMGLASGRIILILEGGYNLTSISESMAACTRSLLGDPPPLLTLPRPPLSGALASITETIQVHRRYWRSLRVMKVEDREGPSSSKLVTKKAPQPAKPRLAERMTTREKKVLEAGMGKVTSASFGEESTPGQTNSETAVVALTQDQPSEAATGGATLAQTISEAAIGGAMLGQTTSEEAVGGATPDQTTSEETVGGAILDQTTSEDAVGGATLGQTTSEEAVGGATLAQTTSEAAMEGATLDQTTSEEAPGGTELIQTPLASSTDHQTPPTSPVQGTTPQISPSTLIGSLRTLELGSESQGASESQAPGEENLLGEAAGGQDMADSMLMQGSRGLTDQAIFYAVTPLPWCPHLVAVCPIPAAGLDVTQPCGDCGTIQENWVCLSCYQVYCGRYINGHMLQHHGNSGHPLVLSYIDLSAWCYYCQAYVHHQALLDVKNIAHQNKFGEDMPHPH

Histone deacetylase 5, sequence (Q9UQL6 whole entry): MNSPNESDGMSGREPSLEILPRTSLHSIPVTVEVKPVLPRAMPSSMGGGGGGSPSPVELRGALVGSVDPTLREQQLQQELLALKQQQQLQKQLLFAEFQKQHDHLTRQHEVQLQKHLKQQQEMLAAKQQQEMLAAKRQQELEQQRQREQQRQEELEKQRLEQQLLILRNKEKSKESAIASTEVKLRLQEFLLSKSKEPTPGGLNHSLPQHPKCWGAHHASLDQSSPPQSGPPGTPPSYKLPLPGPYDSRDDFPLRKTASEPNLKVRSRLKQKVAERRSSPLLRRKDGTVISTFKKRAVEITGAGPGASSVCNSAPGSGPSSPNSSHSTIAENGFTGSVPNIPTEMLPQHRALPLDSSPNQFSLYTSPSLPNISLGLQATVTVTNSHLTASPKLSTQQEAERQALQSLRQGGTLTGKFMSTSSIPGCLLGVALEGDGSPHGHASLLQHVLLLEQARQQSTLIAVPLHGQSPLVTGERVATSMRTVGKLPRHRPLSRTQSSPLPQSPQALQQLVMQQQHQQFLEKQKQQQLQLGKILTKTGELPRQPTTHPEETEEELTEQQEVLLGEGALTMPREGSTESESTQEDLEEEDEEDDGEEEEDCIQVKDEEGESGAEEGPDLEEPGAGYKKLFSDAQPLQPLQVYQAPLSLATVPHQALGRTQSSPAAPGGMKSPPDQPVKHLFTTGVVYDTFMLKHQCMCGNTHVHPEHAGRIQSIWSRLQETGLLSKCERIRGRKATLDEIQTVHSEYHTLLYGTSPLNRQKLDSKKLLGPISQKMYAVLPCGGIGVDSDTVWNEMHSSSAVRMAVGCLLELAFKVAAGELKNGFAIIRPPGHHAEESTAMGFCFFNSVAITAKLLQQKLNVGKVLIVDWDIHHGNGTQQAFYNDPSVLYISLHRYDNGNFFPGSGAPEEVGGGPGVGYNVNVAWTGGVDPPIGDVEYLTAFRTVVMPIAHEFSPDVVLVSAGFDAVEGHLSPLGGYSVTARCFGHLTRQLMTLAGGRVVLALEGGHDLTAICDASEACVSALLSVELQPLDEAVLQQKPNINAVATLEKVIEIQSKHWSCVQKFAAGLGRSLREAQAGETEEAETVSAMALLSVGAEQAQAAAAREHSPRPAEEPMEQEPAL
Histone deacetylase 3, sequence (O15379 whole entry): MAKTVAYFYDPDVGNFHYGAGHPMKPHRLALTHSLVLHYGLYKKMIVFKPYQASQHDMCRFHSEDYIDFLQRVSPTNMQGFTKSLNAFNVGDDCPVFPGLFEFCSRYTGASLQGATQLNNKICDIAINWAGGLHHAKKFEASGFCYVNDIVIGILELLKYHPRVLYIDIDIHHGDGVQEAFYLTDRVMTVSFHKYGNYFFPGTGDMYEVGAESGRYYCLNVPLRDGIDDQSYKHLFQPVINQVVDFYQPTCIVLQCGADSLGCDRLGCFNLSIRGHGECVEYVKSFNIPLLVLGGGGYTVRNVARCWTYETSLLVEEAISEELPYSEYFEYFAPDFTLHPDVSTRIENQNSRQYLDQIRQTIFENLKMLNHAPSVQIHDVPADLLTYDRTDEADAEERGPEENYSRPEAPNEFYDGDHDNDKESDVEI
Histone deacetylase 9, sequence (Q9UKV0 whole entry, the tested form may be a part, canonical isoform): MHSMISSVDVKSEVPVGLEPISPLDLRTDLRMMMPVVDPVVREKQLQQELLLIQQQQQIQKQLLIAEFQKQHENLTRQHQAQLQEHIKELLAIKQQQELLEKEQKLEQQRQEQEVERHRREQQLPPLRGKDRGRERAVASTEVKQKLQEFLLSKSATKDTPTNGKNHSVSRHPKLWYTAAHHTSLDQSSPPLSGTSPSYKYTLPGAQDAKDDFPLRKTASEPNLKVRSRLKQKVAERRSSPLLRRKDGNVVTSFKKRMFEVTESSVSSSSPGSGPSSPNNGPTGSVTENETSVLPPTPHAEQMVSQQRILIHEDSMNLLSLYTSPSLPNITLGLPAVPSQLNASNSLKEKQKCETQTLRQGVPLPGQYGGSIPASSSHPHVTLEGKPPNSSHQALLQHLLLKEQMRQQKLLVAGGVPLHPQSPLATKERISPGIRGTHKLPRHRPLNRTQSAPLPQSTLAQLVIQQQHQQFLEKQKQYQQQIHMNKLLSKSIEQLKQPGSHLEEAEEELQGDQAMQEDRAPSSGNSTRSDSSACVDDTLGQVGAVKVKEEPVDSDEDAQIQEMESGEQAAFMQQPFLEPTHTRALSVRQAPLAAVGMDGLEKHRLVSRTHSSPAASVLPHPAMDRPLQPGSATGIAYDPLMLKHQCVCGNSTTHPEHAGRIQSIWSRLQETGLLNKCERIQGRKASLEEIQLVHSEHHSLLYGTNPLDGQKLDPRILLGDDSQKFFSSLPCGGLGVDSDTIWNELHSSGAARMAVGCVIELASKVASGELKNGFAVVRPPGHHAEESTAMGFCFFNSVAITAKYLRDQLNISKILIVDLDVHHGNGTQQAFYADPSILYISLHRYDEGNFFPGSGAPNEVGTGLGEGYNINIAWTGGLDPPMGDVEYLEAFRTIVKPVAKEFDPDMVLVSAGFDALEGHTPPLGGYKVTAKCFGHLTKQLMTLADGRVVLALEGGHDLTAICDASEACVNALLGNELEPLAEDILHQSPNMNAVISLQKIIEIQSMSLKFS
Histone deacetylase 1, sequence (Q13547 whole entry): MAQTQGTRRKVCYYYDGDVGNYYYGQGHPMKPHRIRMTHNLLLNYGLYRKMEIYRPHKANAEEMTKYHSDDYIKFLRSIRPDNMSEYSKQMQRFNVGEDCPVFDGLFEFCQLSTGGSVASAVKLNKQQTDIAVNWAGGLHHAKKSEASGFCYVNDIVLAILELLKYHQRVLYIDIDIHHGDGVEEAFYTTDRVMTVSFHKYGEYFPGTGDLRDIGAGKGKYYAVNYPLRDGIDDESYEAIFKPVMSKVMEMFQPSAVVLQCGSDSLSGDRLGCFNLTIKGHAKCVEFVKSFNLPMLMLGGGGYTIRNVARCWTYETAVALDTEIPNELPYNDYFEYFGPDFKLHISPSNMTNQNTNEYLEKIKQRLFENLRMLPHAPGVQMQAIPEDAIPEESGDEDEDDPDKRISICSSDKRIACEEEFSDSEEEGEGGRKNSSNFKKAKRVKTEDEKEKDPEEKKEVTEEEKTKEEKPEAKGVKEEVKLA
Histone deacetylase 2, sequence (Q92769 whole entry): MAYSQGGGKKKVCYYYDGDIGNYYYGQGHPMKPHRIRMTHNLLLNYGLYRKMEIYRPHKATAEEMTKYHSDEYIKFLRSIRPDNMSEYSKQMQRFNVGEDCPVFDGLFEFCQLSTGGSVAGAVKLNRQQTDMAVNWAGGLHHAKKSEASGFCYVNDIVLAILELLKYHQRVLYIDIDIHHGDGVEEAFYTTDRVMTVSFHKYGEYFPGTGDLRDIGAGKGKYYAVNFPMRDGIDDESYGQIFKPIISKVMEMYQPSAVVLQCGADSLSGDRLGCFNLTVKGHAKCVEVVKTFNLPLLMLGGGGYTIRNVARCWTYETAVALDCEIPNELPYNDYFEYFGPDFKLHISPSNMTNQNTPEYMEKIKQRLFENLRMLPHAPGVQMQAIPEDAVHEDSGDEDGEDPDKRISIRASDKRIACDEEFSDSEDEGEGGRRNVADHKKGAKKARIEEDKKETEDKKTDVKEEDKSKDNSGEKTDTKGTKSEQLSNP
Histone deacetylase 4, sequence (P56524 whole entry): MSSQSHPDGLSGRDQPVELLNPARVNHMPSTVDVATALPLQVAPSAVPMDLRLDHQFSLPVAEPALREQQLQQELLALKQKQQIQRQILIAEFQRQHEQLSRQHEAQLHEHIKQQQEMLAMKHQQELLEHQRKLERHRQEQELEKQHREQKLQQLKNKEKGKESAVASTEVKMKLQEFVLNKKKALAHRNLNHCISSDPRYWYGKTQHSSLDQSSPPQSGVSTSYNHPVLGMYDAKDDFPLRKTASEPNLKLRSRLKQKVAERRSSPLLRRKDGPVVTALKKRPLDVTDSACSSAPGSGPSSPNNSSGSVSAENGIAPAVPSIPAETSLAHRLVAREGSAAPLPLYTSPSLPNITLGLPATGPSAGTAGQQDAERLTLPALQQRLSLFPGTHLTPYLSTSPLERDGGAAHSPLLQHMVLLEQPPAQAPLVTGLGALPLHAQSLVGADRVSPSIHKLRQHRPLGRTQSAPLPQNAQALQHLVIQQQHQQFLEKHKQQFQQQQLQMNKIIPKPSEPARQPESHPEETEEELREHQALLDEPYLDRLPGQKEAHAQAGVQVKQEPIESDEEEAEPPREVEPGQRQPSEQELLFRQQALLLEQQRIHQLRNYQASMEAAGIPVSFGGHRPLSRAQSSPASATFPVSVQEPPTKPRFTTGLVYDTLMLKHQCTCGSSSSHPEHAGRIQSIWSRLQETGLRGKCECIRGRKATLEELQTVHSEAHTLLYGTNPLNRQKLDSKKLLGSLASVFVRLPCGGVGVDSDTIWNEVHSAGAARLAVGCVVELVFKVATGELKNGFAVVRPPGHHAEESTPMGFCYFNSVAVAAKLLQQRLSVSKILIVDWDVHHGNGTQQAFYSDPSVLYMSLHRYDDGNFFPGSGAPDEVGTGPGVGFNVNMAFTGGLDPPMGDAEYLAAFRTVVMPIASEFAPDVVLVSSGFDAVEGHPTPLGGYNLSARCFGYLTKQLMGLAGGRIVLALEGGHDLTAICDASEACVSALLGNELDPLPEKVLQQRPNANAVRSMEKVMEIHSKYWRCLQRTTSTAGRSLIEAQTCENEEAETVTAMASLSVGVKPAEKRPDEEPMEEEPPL

| SMILES | pIC50 (HCT-116) | pIC50 (NCI-H460) | pIC50 (Histone deacetylase 9) | pIC50 (Histone deacetylase 11) | pIC50 (Histone deacetylase 1) | pIC50 [1] | pIC50 (Histone deacetylase 2) | pIC50 (Histone deacetylase 3) | pIC50 (Histone deacetylase 7) | pIC50 (Histone deacetylase 8) | pIC50 (Histone deacetylase 4) | pIC50 (Histone deacetylase 5) | pIC50 [2] |
| --- | --- | --- | --- | --- | --- | --- | --- | --- | --- | --- | --- | --- | --- |
| O=C(/C=C/c1ccc(C(c2c[nH]c3ccccc23)c2c[nH]c3ccccc23)cc1)NO | 5.59 | 5.59 | 5.48 | 6.39 | 5.32 | 5.33 | 5.41 | 6.36 | 5.38 | 6.14 | 5.32 | 5.31 | 5.31 |
| Nc1ccccc1NC(=O)CCCCCC(c1c[nH]c2ccccc12)c1c[nH]c2ccccc12 | 4.78 | < 4.70 | 4.30 | 5.24 | 4.68 | 4.14 | 5.96 | 6.59 |  | 4.13 | 3.82 | 4.55 |  |
| O=C(CCCCCC(c1c[nH]c2cccc(F)c12)c1c[nH]c2cccc(F)c12)NO | 6.40 | 6.15 |  |  |  |  |  |  |  |  |  |  |  |
| O=C(CCCCC(c1c[nH]c2ccccc12)c1c[nH]c2ccccc12)NO | 5.24 | 5.28 |  |  |  |  |  |  |  |  |  |  |  |
| Cc1ccc2[nH]cc(C(CCCCCC(=O)NO)c3c[nH]c4ccc(C)cc34)c2c1 | 6.57 | 6.29 |  |  |  |  |  |  |  |  |  |  |  |
| Cc1[nH]c2ccccc2c1C(CCCCCC(=O)NO)c1c(C)[nH]c2ccccc12 | 5.49 | 5.37 |  |  |  |  |  |  |  |  |  |  |  |
| O=C(CCCC(c1c[nH]c2ccccc12)c1c[nH]c2ccccc12)NO | < 4.70 | < 4.70 |  |  |  |  |  |  |  |  |  |  |  |
| Cn1cc(C(CCCCCC(=O)NO)c2cn(C)c3ccccc23)c2ccccc21 | 5.18 | 5.06 |  |  |  |  |  |  |  |  |  |  |  |
| O=C(CCCCCC(c1cc2ccccc2[nH]1)c1c[nH]c2ccccc12)NO (stereo not given) | 6.08 | 6.09 |  |  |  |  |  |  |  |  |  |  |  |
| O=C(CCCCCC(c1c[nH]c2ccccc12)c1c[nH]c2ccccc12)NO | 6.22 | 5.92 | 6.19 | 6.37 | 6.14 | 6.06 | 5.70 | 6.46 |  | 6.62 | 5.89 | 6.23 | 8.22 |
